Assays:
[1] = target: Caspase-8 (Homo sapiens, UniProt Q14790); test: Inhibition of caspase 8
In short: (§1)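 Recombinant human caspase-1, -6 or -8 at 0.5 units per assay, preincubated 10 min at 37 °C with compound in DMSO at single doses from 5 pM to 500 µM. Fluorogenic AMC substrate then added at 10 µM final (caspase-1 Ac-YVAD-AMC, caspase-6 Ac-VEID-AMC, caspase-8 Ac-IETD-AMC) for a further 10 min. Read-out was AMC fluorescence. IC50 taken by nonlinear regression.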

[2] = target: T1, Caspase-1 (Homo sapiens, UniProt P29466); test: Inhibition of caspase 1; in short: as §1
T1 sequence (P29466 whole entry): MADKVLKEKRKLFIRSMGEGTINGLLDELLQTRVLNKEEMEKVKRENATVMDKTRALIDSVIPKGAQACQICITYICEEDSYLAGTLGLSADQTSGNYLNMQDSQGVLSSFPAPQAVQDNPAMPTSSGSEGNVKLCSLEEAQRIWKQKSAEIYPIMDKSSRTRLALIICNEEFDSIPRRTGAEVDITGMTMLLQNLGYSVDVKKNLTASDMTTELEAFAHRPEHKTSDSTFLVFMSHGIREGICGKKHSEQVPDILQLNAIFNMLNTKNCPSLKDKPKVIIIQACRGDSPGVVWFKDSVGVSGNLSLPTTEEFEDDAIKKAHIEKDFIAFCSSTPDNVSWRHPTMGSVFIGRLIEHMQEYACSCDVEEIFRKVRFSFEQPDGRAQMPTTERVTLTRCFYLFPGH

[3] = target: T2, Caspase-6 (Homo sapiens, UniProt P55212); test: Inhibition of caspase 6; in short: as §1
T2 sequence (P55212 whole entry): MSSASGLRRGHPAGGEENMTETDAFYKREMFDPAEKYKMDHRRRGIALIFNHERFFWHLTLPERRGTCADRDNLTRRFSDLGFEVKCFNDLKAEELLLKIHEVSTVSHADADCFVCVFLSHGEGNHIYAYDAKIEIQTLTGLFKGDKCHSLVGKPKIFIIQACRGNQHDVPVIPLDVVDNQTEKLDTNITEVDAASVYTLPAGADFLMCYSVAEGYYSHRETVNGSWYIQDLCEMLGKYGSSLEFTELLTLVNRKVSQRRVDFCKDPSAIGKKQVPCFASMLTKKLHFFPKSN

Measured: IC50

Caspase-8, sequence (Q14790 217-374 limits assumed): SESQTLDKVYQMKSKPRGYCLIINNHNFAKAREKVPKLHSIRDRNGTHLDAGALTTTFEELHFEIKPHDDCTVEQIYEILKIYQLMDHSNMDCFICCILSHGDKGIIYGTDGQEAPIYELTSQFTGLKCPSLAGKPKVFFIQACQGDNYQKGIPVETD
Caspase-8, sequence (Q14790 385-479 limits assumed): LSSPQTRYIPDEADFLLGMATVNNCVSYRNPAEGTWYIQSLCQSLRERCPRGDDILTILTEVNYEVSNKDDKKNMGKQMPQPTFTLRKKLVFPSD

CCC[CH2][Sn]([CH2]CCC)([CH2]CCC)[c]1ccc(CN2C(=O)C(=O)c3cc(S(=O)(=O)N4CCC[C@H]4COC)ccc32)cc1 [(S)-5-[1-(2-methoxymethylpyrrolidinyl)sulfonyl]-1-(4-(tributylstannyl)benzyl)isatin]
> 500 µM: [1] | [2] | [3]

CCC[CH2][Sn]([CH2]CCC)([CH2]CCC)[c]1ccc(CN2C(=O)C(=O)c3cc(S(=O)(=O)N4CCC[C@H]4COc4ccccc4)ccc32)cc1 [(S)-5-[1-(2-phenoxymethylpyrrolidinyl)sulfonyl]-1-(4-(tributylstannyl)benzyl)isatin]
> 500 µM: [1] | [2] | [3]

From BindingDB's records for doi:10.1021/jm051217c (University Hospital of The Westfälische …, 2006)
